Data: PubChem BioAssay AID651654 (Broad Institute, 2012)
Screen size: about 360,000 compounds; about 740 (0.21%) were called active. Shown is part of a subset that was picked to be rich in actives. Values without a mark were called inactive.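 How the source made its calls: active means mean lysis activity across replicates of at least 80%, whatever share of replicates individually reach that level; inactive means mean lysis activity below 80%.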

Test: fungicidal lysis via adenylate kinase leakage – AK release luminescence, single concentration, primary screen (AID 651654)
Settings: C. neoformans lysis, 4 h, at 15 µM, hits give high values, normalised: neutral wells 0, clomiphene wells 100
In short: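 read-out = cell lysis signal | test system = log-phase Cryptococcus neoformans yeast cells | input = cells at 5 × 10^6 per mL | medium = fresh YPD growth medium | signal = luminescent adenylate kinase detection reagent | timing = 4 h at 37 °C static, read 1 h later | dosing = single dose | controls = Clomiphene as positive lysis control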

Structure (SMILES) | lysis activity
C[C@@H]1CN([C@H](C)CO)C(=O)c2cc(C#CC3CC3)cnc2O[C@@H]1CN(C)Cc1cccc(C(=O)O)c1 | -8.03%
C[C@H](CO)N1C[C@H](C)[C@H](CN(C)C(=O)c2ccccc2)OCCCC[C@H](C)Oc2ccc(N(C)C)cc2C1=O | 1.62%
CCCNC(=O)N1[C@@H]2c3cccc(=O)n3C[C@H]1[C@H](CO)[C@H]2C(=O)NCC(F)(F)F | -3.09%
C[C@@H]1CN([C@H](C)CO)C(=O)Cc2cc(NC(=O)Nc3cccc4ccccc34)ccc2O[C@@H]1CN(C)Cc1ccc(C(F)(F)F)cc1 | 0.378%
C[C@H]1CN([C@@H](C)CO)S(=O)(=O)c2ccc(C3=CCCC3)cc2O[C@H]1CN(C)Cc1cccc(C(=O)O)c1 | 0.868%
C[C@@H]1CN([C@H](C)CO)C(=O)CCCn2nncc2CO[C@@H]1CN(C)C | -1.91%
C[C@H](CO)N1C[C@H](C)[C@@H](CN(C)S(=O)(=O)c2ccc(Cl)cc2)Oc2ccc(NS(C)(=O)=O)cc2CC1=O | -5.34%
C[C@@H]1CN([C@@H](C)CO)C(=O)c2cc(NC(=O)C3CCCCC3)ccc2O[C@@H]1CN(C)Cc1ccc(C(=O)O)cc1 | -4.67%
CCC(=O)N1[C@@H]2CN(C(=O)Nc3ccc(Cl)cc3)c3ccccc3[C@@H]2[C@@H]1CO | -1.93%
O=C(C[C@@H]1C[C@@H]2c3cc(NS(=O)(=O)c4ccc(F)cc4)ccc3O[C@@H]2[C@@H](CO)O1)N1CCOCC1 | -1.76%
COCC(=O)Nc1ccc2c(c1)OC[C@H](C)N(C(=O)Cc1ccccn1)C[C@H](C)[C@@H](OC)CN(C)C2=O | 6.59%
Cc1noc(C)c1NC(=O)N(C)C[C@@H]1Oc2ccc(NC(=O)Nc3cccc4ccccc34)cc2CC(=O)N([C@@H](C)CO)C[C@H]1C | 41.1%
Cc1noc(C)c1NC(=O)Nc1ccc2c(c1)C(=O)N([C@@H](C)CO)C[C@H](C)[C@H](CN(C)CC1CCCCC1)O2 | 80.5% (active)
C[C@@H]1CN([C@@H](C)CO)C(=O)c2cc(NC(=O)CCCN(C)C)ccc2O[C@@H]1CN(C)Cc1ccncc1 | 5.83%
C[C@H]1CCCCO[C@H](CN(C)S(=O)(=O)c2cn(C)cn2)[C@@H](C)CN([C@@H](C)CO)C(=O)c2cc(NC(=O)C3CCCCC3)ccc2O1 | -1.38%
C[C@H]1CN([C@@H](C)CO)C(=O)Cc2cc(NC(=O)Nc3cccc4ccccc34)ccc2O[C@@H]1CN(C)C | 5.63%
CC(C)NC(=O)N(C)C[C@H]1Oc2cc(-c3cncnc3)ccc2S(=O)(=O)N([C@@H](C)CO)C[C@H]1C | -2.43%
Cc1cc(C(=O)Nc2ccc3c(c2)C(=O)N(C)[C@@H]2CC[C@H](CC(=O)NC4CCCC4)O[C@@H]2CO3)no1 | 3.44%
CCC(=O)Nc1ccc2c(c1)C(=O)N(C)[C@H]1CC[C@H](CC(=O)NC3Cc4ccccc4C3)O[C@H]1CO2 | -0.192%
CCCNC(=O)N1[C@H](CNC(=O)c2cccc(F)c2)[C@H](c2ccccc2)[C@@H]1CO | -0.391%
CCCC(=O)Nc1ccc2c(c1)C(=O)N(C)[C@@H]1CC[C@H](CC(=O)Nc3cn(C)nc3C)O[C@H]1CO2 | 6.15%
COCC#Cc1cnc2c(c1)C(=O)N([C@@H](C)CO)C[C@H](C)[C@@H](CN(C)Cc1ccccc1)O2 | -2.83%
CO[C@@H]1CN(C)C(=O)c2cc(NC(C)=O)ccc2OC[C@H](C)N(CC2CCCCC2)C[C@@H]1C | -3.61%
C[C@H]1CN([C@@H](C)CO)C(=O)c2cc(NS(=O)(=O)c3cn(C)cn3)ccc2O[C@H]1CN(C)CC1CCCCC1 | -5.59%
